Experimental data reported in ChEMBL document CHEMBL1649117, “GRL-02031, a novel nonpeptidic protease inhibitor (PI) containing a stereochemically defined fused cyclopentanyltetrahydrofuran potent against multi-PI-resistant human immunodeficiency virus type 1 in vitro” (Antimicrob Agents Chemother, 2009).

Tests used:
[1] = tested on: Human immunodeficiency virus 1; test: Ratio of EC50 for HIV1 NL4-3 harboring I47V mutation in protease encoding region infected in human […] cells to EC50 for HIV1 NL4-3 infected in human MT4 cells; type: functional
[2] = tested on: Human immunodeficiency virus 1; test: Ratio of EC50 for ritonavir to compound against HIV1 NL4-3 harboring I84V/I85V mutation in protease encoding region infected in human […] cells; type: functional
[3] = tested on: Human immunodeficiency virus 1; test: Ratio of EC50 for ritonavir to compound against HIV1 NL4-3 harboring I85V mutation in protease encoding region infected in human […] cells; type: functional
[4] = tested on: Human immunodeficiency virus 1; test: Ratio of EC50 for HIV1 NL4-3 harboring L90M mutation in protease encoding region infected in human […] cells to EC50 for HIV1 NL4-3 infected in human MT4 cells; type: functional
[5] = tested on: Human immunodeficiency virus 1; test: Antiviral activity against HIV1 NL4-3 harboring I47V mutation in protease encoding region infected in human […] cells assessed as inhibition of p24 Gag protein production by ELISA; type: functional, organism-based; conditions: Human immunodeficiency virus 1, NL4-3
How it was run: (§1)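 Protease PCR fragments (ApaI/SmaI) were cloned into pHIV-1NLSma, and virions were harvested from transfected 293T cells over 48 h. MT-4 target cells (10^5/ml) were infected with 100 TCID50s, with or without drug, at 37°C. Day-7 supernatant p24 Gag was read by chemiluminescent enzyme immunoassay.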

[6] = tested on: Human immunodeficiency virus 1; test: Ratio of EC50 for amprenavir to compound against HIV1 NL4-3 harboring I47V mutation in protease encoding region infected in human […] cells; type: functional
[7] = tested on: Human immunodeficiency virus 1; test: Ratio of EC50 for ritonavir to compound against HIV1 NL4-3 harboring L10F/I47V/V82I/I85V mutation in protease encoding region infected in human […] cells; type: functional
[8] = tested on: Human immunodeficiency virus 1; test: Ratio of EC50 for saquinavir to compound against HIV1 NL4-3 harboring G48V mutation in protease encoding region infected in human […] cells; type: functional
[9] = tested on: Human immunodeficiency virus 1; test: Ratio of EC50 for ritonavir to compound against HIV1 NL4-3 harboring L33F mutation in protease encoding region infected in human […] cells; type: functional
[10] = tested on: Human immunodeficiency virus 1; test: Ratio of EC50 for HIV1 NL4-3 harboring L10F mutation in protease encoding region infected in human […] cells to EC50 for HIV1 NL4-3 infected in human MT4 cells; type: functional
[11] = tested on: Human immunodeficiency virus 1; test: Antiviral activity against HIV1 NL4-3 harboring L90M mutation in protease encoding region infected in human […] cells assessed as inhibition of p24 Gag protein production by ELISA; type: functional, organism-based; conditions: Human immunodeficiency virus 1, NL4-3; how it was run: as §1
[12] = tested on: Human immunodeficiency virus 1; test: Antiviral activity against HIV1 NL4-3 harboring I84V/I85V mutation in protease encoding region infected in human […] cells assessed as inhibition of p24 Gag protein production by ELISA; type: functional, organism-based; conditions: Human immunodeficiency virus 1, NL4-3; how it was run: as §1
[13] = tested on: Human immunodeficiency virus 1; test: Antiviral activity against HIV1 NL4-3 harboring I85V mutation in protease encoding region infected in human […] cells assessed as inhibition of p24 Gag protein production by ELISA; type: functional, organism-based; conditions: Human immunodeficiency virus 1, NL4-3; how it was run: as §1
[14] = tested on: Human immunodeficiency virus 1; test: Ratio of EC50 for HIV1 NL4-3 harboring I50V mutation in protease encoding region infected in human […] cells to EC50 for HIV1 NL4-3 infected in human MT4 cells; type: functional
[15] = tested on: Human immunodeficiency virus 1; test: Antiviral activity against HIV1 NL4-3 harboring V82I mutation in protease encoding region infected in human […] cells assessed as inhibition of p24 Gag protein production by ELISA; type: functional, organism-based; conditions: Human immunodeficiency virus 1, NL4-3; how it was run: as §1
[16] = tested on: Human immunodeficiency virus 1; test: Ratio of EC50 for HIV1 NL4-3 harboring M46I mutation in protease encoding region infected in human […] cells to EC50 for HIV1 NL4-3 infected in human MT4 cells; type: functional
[17] = tested on: Human immunodeficiency virus 1; test: Antiviral activity against HIV1 subtype C 97ZA003 infected in human PHA-PBM cells after 7 days by MTT assay; type: functional, organism-based; conditions: Human immunodeficiency virus 1, subtype C 97ZA003, PBMC, 168 h
[18] = tested on: Human immunodeficiency virus 1; test: Antiviral activity against HIV1 subtype A 92UG037 infected in human PHA-PBM cells after 7 days by MTT assay; type: functional, organism-based; conditions: Human immunodeficiency virus 1, subtype A 92UG037, PBMC, 168 h
[19] = tested on: Human immunodeficiency virus 1; test: Antiviral activity against HIV1 NL4-3 harboring M46I/I47V mutation in protease encoding region infected in human […] cells assessed as inhibition of p24 Gag protein production by ELISA; type: functional, organism-based; conditions: Human immunodeficiency virus 1, NL4-3; how it was run: as §1
[20] = tested on: Human immunodeficiency virus 1; test: Ratio of EC50 for amprenavir to compound against HIV1 NL4-3 harboring I50V mutation in protease encoding region infected in human […] cells; type: functional
[21] = tested on: Human immunodeficiency virus 1; test: Ratio of EC50 for HIV1 NL4-3 harboring I84V/I85V mutation in protease encoding region infected in human […] cells to EC50 for HIV1 NL4-3 infected in human MT4 cells; type: functional
[22] = tested on: Human immunodeficiency virus 1; test: Antiviral activity against HIV1 NL4-3 harboring M46I mutation in protease encoding region infected in human […] cells assessed as inhibition of p24 Gag protein production by ELISA; type: functional, organism-based; conditions: Human immunodeficiency virus 1, NL4-3; how it was run: as §1
[23] = tested on: Human immunodeficiency virus 1; test: Ratio of EC50 for saquinavir to compound against HIV1 NL4-3 harboring L90M mutation in protease encoding region infected in human […] cells; type: functional
[24] = tested on: Human immunodeficiency virus 1; test: Ratio of EC50 for HIV1 NL4-3 harboring L33F mutation in protease encoding region infected in human […] cells to EC50 for HIV1 NL4-3 infected in human MT4 cells; type: functional
[25] = tested on: Human immunodeficiency virus 1; test: Antiviral activity against HIV1 NL4-3 harboring L10F/I47V/V82I/I85V mutation in protease encoding region infected in human […] cells assessed as inhibition of p24 Gag protein production by ELISA; type: functional, organism-based; conditions: Human immunodeficiency virus 1, NL4-3; how it was run: as §1
[26] = tested on: Human immunodeficiency virus 1; test: Antiviral activity against HIV1 NL4-3 harboring I50V mutation in protease encoding region infected in human […] cells assessed as inhibition of p24 Gag protein production by ELISA; type: functional, organism-based; conditions: Human immunodeficiency virus 1, NL4-3; how it was run: as §1
[27] = tested on: Human immunodeficiency virus 1; test: Ratio of EC50 for HIV1 NL4-3 harboring I85V mutation in protease encoding region infected in human […] cells to EC50 for HIV1 NL4-3 infected in human MT4 cells; type: functional
[28] = tested on: Human immunodeficiency virus 1; test: Ratio of EC50 for HIV1 NL4-3 harboring L10F/I47V/V82I/I85V mutation in protease encoding region infected in human […] cells to EC50 for HIV1 NL4-3 infected in human MT4 cells; type: functional
[29] = tested on: Human immunodeficiency virus 1; test: Antiviral activity against HIV1 NL4-3 harboring L10F/M46I/I47V/V82I/I85V mutation in protease encoding region infected in human […] cells assessed as inhibition of p24 Gag protein production by ELISA; type: functional, organism-based; conditions: Human immunodeficiency virus 1, NL4-3; how it was run: as §1
[30] = tested on: Human immunodeficiency virus 1; test: Antiviral activity against HIV1 NL4-3 harboring L10F mutation in protease encoding region infected in human […] cells assessed as inhibition of p24 Gag protein production by ELISA; type: functional, organism-based; conditions: Human immunodeficiency virus 1, NL4-3; how it was run: as §1
[31] = tested on: Human immunodeficiency virus 1; test: Antiviral activity against HIV1 NL4-3 harboring D30N mutation in protease encoding region infected in human […] cells assessed as inhibition of p24 Gag protein production by ELISA; type: functional, organism-based; conditions: Human immunodeficiency virus 1, NL4-3; how it was run: as §1
[32] = tested on: Human immunodeficiency virus 1; test: Ratio of EC50 for ritonavir to compound against HIV1 NL4-3 harboring M46I mutation in protease encoding region infected in human […] cells; type: functional
[33] = tested on: Human immunodeficiency virus 1; test: Ratio of EC50 for HIV1 NL4-3 harboring V82I/I85V mutation in protease encoding region infected in human […] cells to EC50 for HIV1 NL4-3 infected in human MT4 cells; type: functional

## COc1ccc(S(=O)(=O)N(C[C@@H]2CCC(=O)N2)C[C@@H](O)[C@H](Cc2ccccc2)NC(=O)O[C@@H]2C[C@@H]3CCO[C@@H]3C2)cc1
[1]
  Ratio EC50: 1.6
[2]
  Ratio EC50: 14.8
[3]
  Ratio EC50: 2.1
[4]
  Ratio EC50: 1.4
[5]
  EC50: 37 nM
[6]
  Ratio EC50: 1.2
[7]
  Ratio EC50: 1.9
[8]
  Ratio EC50: 5.1
[9]
  Ratio EC50: 1
[10]
  Ratio EC50: 1.6
[11]
  EC50: 32 nM
[12]
  EC50: 97 nM
[13]
  EC50: 24 nM
[14]
  Ratio EC50: 0.7
[15]
  EC50: 35 nM
[16]
  Ratio EC50: 1.2
[17]
  EC50: 15 nM
[18]
  EC50: 15 nM
[19]
  EC50: 73 nM
[20]
  Ratio EC50: 1.2
[21]
  Ratio EC50: 4.2
[22]
  EC50: 28 nM
[23]
  Ratio EC50: 1
[24]
  Ratio EC50: 1.2
[25]
  EC50: 430 nM
[26]
  EC50: 15 nM
[27]
  Ratio EC50: 1
[28]
  Ratio EC50: 18.7
[29]
  EC50: > 1000 nM
[30]
  EC50: 37 nM
[31]
  EC50: 20 nM
[32]
  Ratio EC50: 1.2
[33]
  Ratio EC50: 1.5
